Bioassay records from PubChem.
VIM-2 inh: inhibitors of Pseudomonas aeruginosa VIM-2 metallo-beta-lactamase; purified VIM-2, nitrocefin hydrolysis, epi-absorbance fluorescence; inhibition, % at 5.6 µM; 0.89% of 290,000 active;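 active = inhibition above the mean of all tested compounds plus 3 SD, cutoff set per screening run, cut at about 7.5% in these data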;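 also: red hydrolysis product quenches plate fluorescence so inhibitors raise well fluorescence; 0% = enzyme with DMSO and 100% = DMSO without enzyme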
IMP-1 inh: blocks Pseudomonas aeruginosa IMP-1 metallo-beta-lactamase; purified IMP-1, nitrocefin hydrolysis, epi-absorbance fluorescence; inhibition, % at 5.6 µM; 0.45% of 290,000 active; AID 1556;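 active = inhibition above the mean plus 3 SD of all compounds in the same screening run, cut at about 4.5% in these data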;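 also: 0% = IMP-1 with DMSO and 100% = DMSO wells lacking enzyme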
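Assay system: purified IMP-1; Quantity: IMP-1 0.2 nM before substrate addition; Medium: HEPES buffer pH 7.1 with ZnSO4 and Brij 35; Incubation: 15 min enzyme–compound preincubation, then 25 min nitrocefin reaction, 25 °C; Signal: fluorescence quenching readout, ex 480/em 530 nm; Controls: DMSO with and without IMP-1; Repeats: singlicate testing.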
ANO1 activ: mouse TMEM16A channel activation, primary screen. HEK293 TMEM16A/YFP-H148Q/I152L, iodide quench fluorescence; active compounds read low. B-score at 10 µM. 0.3% of 340,000 active;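 active = fluorescence-ratio B-score plate-corrected deviation score at least 3 library SD below zero, with starting fluorescence score within 5 deviations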;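 also: channel opened by trigger with iodide after compound preincubation; score built on the fluorescence ratio of max minus min over baseline; more negative score means more quench and so TMEM16A activation or potentiation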
CHT block: human CHT choline transport inhibition | Q9GZV3 | CHT-expressing cells, membrane potential dye, choline response; active compounds read low | B-score at 10 µM | 0.86% of 310,000 active | AID 488975;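 active = B-score over 3 SD under the library average, and starting fluorescence ratio not unusually high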;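 also: choline stimulus applied at its EC90 after an EC20 pre-addition; B-score computed on integrated fluorescence ratio after choline addition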
CHT PAM: human CHT allosteric activation; Q9GZV3; CHT-expressing cells, membrane potential dye, choline EC20; active compounds read high; LV-AA mutant CHT in HEK293 cells; B-score at 10 µM; 0.49% of 310,000 active; AID 488977;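 active = initial fluorescence not abnormally high and integrated response B-score, plate-corrected, over 3 SD above library mean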
ANO1 block: blocks the mouse calcium-activated chloride channel TMEM16A | Q8BHY3 | HEK293 TMEM16A/YFP iodide influx fluorescence, ionomycin | normalized B-score (activity score, 25-100; higher = stronger inhibition) at 10 µM | 1.2% of 310,000 active;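 active = ratio plate-corrected score three or more library SD toward inhibition, starting fluorescence score within five deviations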;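 also: score derived from kinetic fluorescence span divided by baseline fluorescence per well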
TMEM16A reconf: TMEM16A (mouse) chloride channel inhibition, re-confirmation; shares compounds with ANO1 block; HEK293 TMEM16A/YFP-H148Q, iodide quench fluorescence; ionomycin added to raise cell calcium; inhibition, % at 10 µM; 39% of 2,300 active; AID 652189;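 active = mean duplicate percent inhibition, scaled so buffer wells are 0 and the reference blocker 100, over three buffer SD above buffer mean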
TMEM16A Ca cntr: counter-screen for TMEM16A inhibitors: effect on calcium mobilization; 2% of 2,300 active; AID 652231; TMEM16A/YFP HEK293, Fluo4 calcium mobilization; calcium response (% of ionomycin), % at 10 µM; shares compounds with ANO1 block;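 active = duplicate-averaged calcium signal over 20% of the ionomycin maximum, relative to buffer baseline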;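 also: each well's signal is peak minus trough fluorescence divided by its pre-addition baseline; 0% = buffer wells and 100% = ionomycin wells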
YFP-HEK293 quench: parental YFP-HEK293 iodide quench counter-screen activity. YFP ratio F(max-min)/F0 at 10 µM. 2,300 tested, under 10 active. shares compounds with ANO1 block. ionomycin;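 active = yellow fluorescent protein signal ratio exceeding the buffer control mean by over 5 SD of those controls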;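 also: ratio is mean of duplicate wells from kinetic YFP trace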
ClC-1 rat inh: rat ClC-1 inhibition, TMEM16A specificity screen | shares compounds with ANO1 block | CHO ClC-1-YFP, iodide influx fluorescence quench; iodide control reads 0, buffer control 100 | ratio percent, % at 10 µM | 2,300 tested, under 10 active | AID 652236;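 active = duplicate-mean ratio percent above the mean of iodide-only control wells, which defines zero, plus 5 of their SD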;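 also: higher percent means stronger block of ClC-1 iodide influx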
Numbers without * were called inactive; i = inactive; · = not tested or not shown. This is a sample that favours compounds with a hit; in the whole collection about 3.4% have one here.

SMILES	VIM-2 inh	IMP-1 inh	ANO1 activ	CHT block	CHT PAM	ANO1 block	TMEM16A reconf	TMEM16A Ca cntr	YFP-HEK293 quench	ClC-1 rat inh
CCN(CC)S(=O)(=O)c1ccc(C)c(NC(=S)Nc2cccc(S(=O)(=O)N3CCCCCC3)c2)c1	-5.1	-2.4	i	i	i	i	·	·	·	·
O=C(c1cccs1)N1CCN(C(=O)C2CCCO2)CC1 (configuration not stated)	-2.8	-2.1	i	i	i	100*	i	i	-1.02	3.0
CN(C)S(=O)(=O)N1CCC(Oc2cccc(C(=O)NCCC3=CCCCC3)c2)CC1	-1.1	-1.1	i	i	i	100*	21.5%*	i	-1.2	-19.5
Cc1ccc(S(=O)(=O)c2ccsc2NC(=O)c2ccccc2)cc1	·	·	i	·	·	·	·	·	·	·
COc1cc(O)c(C(CC(=O)N2CCCC(C)C2)c2ccc(N(C)C)cc2)c(OC)c1 (configuration not stated)	·	·	i	i	i	i	·	·	·	·
CC1CCC2(CC1)NC(=O)N(CC(=O)N1CCN(C(=O)c3ccco3)CC1)C2=O (configuration not stated)	·	·	i	·	·	·	·	·	·	·
O=C(Nc1ccc2c(c1)OCO2)N1CCN(C(=O)C2CCCO2)CC1 (configuration not stated)	-6.1	-5.0	i	i	i	25*	i	i	-1.15	-4.0
CCCCCC(=O)Nc1c2c(nc3ccccc13)CCC2	-0.2	-1.6	i	i	i	i	·	·	·	·
S=c1[nH]nc(-c2cc(-c3ccco3)[nH]n2)n1-c1ccccc1Cl	2.0	0.8	i	i	i	i	·	·	·	·
Cn1c(CSc2nc3ccccc3s2)n[nH]c1=S	1.6	-5.2	i	i	i	i	·	·	·	·
Cc1ccc(C)c2nc3sc(C(=O)N4CCCc5ccccc54)c(N)c3cc12	-3.4	-1.4	i	i	i	i	·	·	·	·
Cc1cc(C)c(S(=O)(=O)Nc2ccc(Cl)cn2)c(C)c1	-1.4	-4.4	i	i	i	i	·	·	·	·
CC(C)(C)C(=O)COC(=O)c1cccc(NC(=O)c2ccco2)c1	-1.7	-3.6	i	i	i	i	·	·	·	·
N#Cc1ccccc1S(=O)(=O)N1CCN(CC(O)COc2ccccc2F)CC1 (configuration not stated)	-0.9	0.6	i	i	i	i	·	·	·	·
COC(=O)c1c(C(=O)OC)c(-c2ccc(C)cc2)n2c1CCC2	-1.8	-3.0	i	i	i	i	·	·	·	·
CCCCCCCCCc1nc2sc3c(c2c(=O)n1NC(=O)c1ccccc1[N+](=O)[O-])CC(C)(C)OC3	-5.1	-0.8	i	i	i	25*	i	i	-1.19	-8.0
CC(C)CC(NS(=O)(=O)OCC(Cl)(Cl)Cl)c1ccccc1 (configuration not stated)	-3.2	-4.1	i	i	i	100*	56.0%*	i	-1.15	-3.0
N#CCCN(C(=O)CSc1nc2ccccc2c(=O)[nH]1)c1ccc(F)cc1	·	·	i	·	·	·	·	·	·	·
COc1ccc(NC(=O)NC23CC4(C)CC(C)(CC(C)(C4)C2)C3)cc1OC	0.0	0.3	i	i	i	25*	i	i	-1.31	3.0
O=C(c1ccc2c(c1)OCO2)C1CCCN(Cc2cc(F)ccc2-n2cccn2)C1 (configuration not stated)	-2.7	-2.0	i	i	i	i	·	·	·	·
C=CCNCc1cccn1-c1sc2c(c1C#N)CCCC2	-1.9	2.7	i	i	i	25*	i	i	-0.763	-5.0
COc1cc(NS(=O)(=O)c2ccc(Br)s2)cc(OC)c1	-3.0	-1.5	i	i	i	25*	32.0%*	i	-0.984	-6.5
CCOC(=O)c1c(NC(=O)CSc2nnc(N)s2)sc(C)c1-c1ccc(C)cc1	-2.6	-3.2	i	i	i	25*	i	i	-1.15	-13.0
CCCC(=O)c1ccc(N2CCN(C(=O)c3ccccc3)CC2)c(F)c1	-1.8	-1.9	i	i	i	25*	i	i	-1.16	-20.5
C=CCOC(=O)C1=C[C@H](c2coc3ccccc3c2=O)C[C@H](OCCCCO)O1	·	·	i	i	i	i	·	·	·	·
SMILES	VIM-2 inh	IMP-1 inh	ANO1 activ	CHT block	CHT PAM	ANO1 block	TMEM16A reconf	TMEM16A Ca cntr	YFP-HEK293 quench	ClC-1 rat inh
O=C(CSc1ccccn1)N1CCN(c2cccc(Cl)c2)CC1	-2.0	-2.5	i	i	i	25*	i	i	-0.892	-13.5
O=C(NC1CCCCC1)C(c1ccccc1)N(C(=O)c1csnn1)C1CC1 (configuration not stated)	-0.9	-2.7	i	i	i	i	·	·	·	·
COc1ccc(OC)c(CNC(=O)c2nn(C)c3c2CS(=O)(=O)c2ccccc2-3)c1	-1.6	-0.4	i	i	i	i	·	·	·	·
COc1cc(NS(=O)(=O)c2ccc(OC)c(C)c2C)c(OC)cc1Cl	-3.9	-5.5	i	i	i	25*	54.0%*	i	-0.72	-3.5
Cc1cc(C)c(CN2CCC(n3nccc3NC(=O)c3ccccc3Cl)CC2)cc1C	-3.7	-1.5	i	i	i	i	·	·	·	·
Cn1ccc(C(=O)NC(=S)N2CCSCC2)n1	-4.7	-3.5	i	i	i	i	·	·	·	·
CC(=O)c1cccc(CN2CCC(C(=O)Nc3ccc(-c4cccc(C)c4)cc3)CC2)c1	-1.4	-0.9	i	i	i	i	·	·	·	·
CN(C)c1nc(NNC(=O)c2ccccc2)nc(N(C)C)n1	·	·	i	·	·	·	·	·	·	·
Cc1cc(C)c(S(=O)(=O)Nc2ccc3c4c(cccc24)CC3)c(C)c1	-4.1	-0.2	i	i	i	100*	i	i	-1.08	-9.5
Cc1ccc(C(=O)NC(=S)NNC(=O)COc2ccccc2C)cc1	-3.4	-3.3	i	i	i	25*	20.5%*	i	-0.923	-5.0
COc1ccc(S(=O)(=O)N2CCc3ccccc32)cc1OC	-1.2	-3.8	i	i	i	i	·	·	·	·
